# Experimental data from different studies.
# Protocols differ between the studies behind these lines.
# Organism: Plasmodium falciparum
# Effect on: parasite growth
# Method: SYBR Green
Structure (SMILES),test system,conditions,endpoint,result
CC(C)C[C@H](NC(=O)[C@H](Cc1ccccc1)NC(=O)c1cnccn1)B(O)O,DD2,blood stage,EC50,41 nM
CCCCCCNC[C@@H](O)c1cc(Cl)cc2c1-c1ccc(Cl)cc1C2,W2,"48 h, drug-resistant strain, blood stage",IC50,6.5 nM
Cn1cc2c3c1C(=O)C(N)=CC3=NCC2,DD2,blood stage,IC50,3550 nM
CCN(CC)CCCC(C)Nc1ccnc2cc(Cl)ccc12 (stereo not shown),DD2,"drug-resistant strain, blood stage",IC50,848 nM
Cn1cc2c3c1C(=O)C(N)=CC3=[N+](C)CC2,3D7,blood stage,IC50,1140 nM
CC(C)C[C@@H](C=O)NC(=O)[C@H](CC(C)C)NC(=O)[C@H](CC(C)C)NC(=O)OCc1ccccc1,DD2,blood stage,EC50,69 nM
CCN(CC)CCCC(C)Nc1ccnc2cc(Cl)ccc12 (stereo not shown),"MDR, TM90","72 h, drug-resistant strain, blood stage",IC50,354 nM
COCC(=O)N1CCC[C@H](C(=O)NCc2nc(-c3ccc(C#N)cc3)cs2)C1,DD2,blood stage,EC50,18 nM
O=Cc1cn(Cc2cn(-c3ccnc4cc(Cl)ccc34)nn2)c2ccccc12,3D7,"5 µM, blood stage",inhibition,-4.99%
O[C@H](CN[C@H](COCC1CC1)Cc1ccccc1)c1cc(Cl)cc2c1-c1ccc(Cl)cc1C2,W2,"48 h, drug-resistant strain, blood stage",IC50,2.8 nM
O=C1C(NCCc2c[nH]c3ccccc23)=CC2=NCCc3c[nH]c1c32,3D7,blood stage,IC50,160 nM
COCC(=O)N1CCC[C@H](C(=O)NCc2nc(-c3ccccc3)cs2)C1,DD2,"72 h, blood stage",EC50,69 nM
C[N+]1=C2C=C(N)C(=O)c3[nH]cc(c32)CC1,3D7,blood stage,IC50,196 nM
CCCCCCCNCC(O)c1cc(Cl)cc2c1-c1ccc(Cl)cc1C2 (racemic),W2,"48 h, drug-resistant strain, blood stage",IC50,18.6 nM
O=C1C=C2NCCc3c[nH]c(c32)C1=O,3D7,blood stage,IC50,29600 nM
O[C@@H](CNCCCC(F)(F)F)c1cc(Cl)cc2c1-c1ccc(Cl)cc1C2,W2,"48 h, drug-resistant strain, blood stage",IC50,3.8 nM
CC(O)(CS(=O)(=O)c1ccc(F)cc1)C(=O)Nc1ccc(C#N)c(C(F)(F)F)c1 (stereo not shown),DD2,"48 h, drug-resistant strain, blood stage",IC50,> 10000 nM
Cn1cc2c3c1C(=O)C(NCCc1ccc(O)cc1)=CC3=NCC2,3D7,blood stage,IC50,3310 nM
O[C@H](CNCCN1CCN(C(c2ccccc2)c2ccccc2)CC1)c1cc(Cl)cc2c1-c1ccc(Cl)cc1C2,W2,"48 h, drug-resistant strain, blood stage",IC50,13 nM
C[N+]1=C2C=C(NCCc3ccc(O)cc3)C(=O)c3[nH]cc(c32)CC1,DD2,blood stage,IC50,28.3 nM
COc1ccccc1C(=O)/C=C/c1cn(Cc2cn(-c3ccnc4cc(Cl)ccc34)nn2)c2ccccc12,3D7,"10 µM, blood stage",inhibition,> 50%
CCCCCNC[C@H](O)c1cc(Cl)cc2c1-c1ccc(Cl)cc1C2,W2,"48 h, drug-resistant strain, blood stage",IC50,3.7 nM
